Calls of active or inactive are those of the source. No cut-off for these calls is given here.
Key:
[1] = Cytotoxicity against human MRC5 cells assessed as reduction in cell viability after 24 hrs by NRU assay; type: cell-based
[2] = test system: Mycobacterium tuberculosis; experiment: Antitubercular activity against Mycobacterium tuberculosis H37Rv ATCC 27294 assessed as reduction in microbial growth under 7H9/glucose medium after 1 week by two fold serial dilution method; type: functional; details: H37Rv ATCC 27294, 168 h, time 1 weeks
Method in brief: (§1)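 M. tuberculosis H37Rv grown to OD650nm 0.2-0.3 and diluted 1000-fold; about 1× 10^4 bacteria per well. Compounds taken from DMSO stocks and 2-fold serially diluted, in duplicate. Incubated 37 °C for 1 week, read by inverted mirror. MIC = lowest concentration giving complete growth inhibition. Isoniazid positive control, DMSO negative control. Media: GAST/Fe pH 6.6 or 7H9/glucose/casitone/Tyloxapol.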

[3] = test system: Mycobacterium tuberculosis; experiment: Antitubercular activity against Mycobacterium tuberculosis H37Rv ATCC 27294 assessed as reduction in microbial growth under GAST/Fe medium after 1 week by two fold serial dilution method; type: functional; details: H37Rv ATCC 27294, 168 h, time 1 weeks; method in brief: as §1
[4] = Inhibition of wild-type Mycobacterium tuberculosis thymidylate kinase expressed in Escherichia coli BLi5 competent cells using dTMP as substrate by lactate dehydrogenase, pyruvate kinase and nucleoside diphosphate kinase coupled spectrophotometric method
Method in brief: (§2)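 Purified MtbTMPK in a coupled spectrophotometric assay. Substrates fixed at dTMP 0.05 mM and ATP 0.5 mM. Compounds in DMSO, serially diluted; IC50 calculated, or no inhibition recorded at 0.2 mM.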

[5] = Selectivity index, ratio of CC50 for human MRC5 cells to ratio of MIC99 for antitubercular activity against Mycobacterium tuberculosis H37Rv ATCC 27294 assessed as reduction in microbial growth under GAST/Fe medium; type: toxicity; details: read-out: Selectivity Index
[6] = Selectivity index, ratio of CC50 for human MRC5 cells to ratio of MIC99 for antitubercular activity against Mycobacterium tuberculosis H37Rv ATCC 27294 assessed as reduction in microbial growth under 7H9/glucose medium; type: toxicity; details: read-out: Selectivity Index
[7] = test system: Mycobacterium tuberculosis; experiment: Inhibition of wild-type Mycobacterium tuberculosis thymidylate kinase expressed in Escherichia coli BLi5 competent cells at 0.2 mM using dTMP as substrate by lactate dehydrogenase, pyruvate kinase and nucleoside diphosphate kinase coupled spectrophotometric method; method in brief: as §2

Structure (SMILES)	CC50 at 24 h [1] [µM]	MIC99 [2] [µM]	MIC99 [3] [µM]	IC50 [4] [µM]	selectivity ratio [5]	selectivity ratio [6]	inhibition [7]
Cc1ccc(Oc2ccc(-c3c[nH]c(=O)c(C#N)c3[S+](C)[O-])cc2)cc1 (centres undefined)	28	9.4	4.7	–	–	–	–
CS(=O)(=O)c1c(-c2cccc(Cl)c2)c[nH]c(=O)c1C#N	> 64	> 50	> 50	–	–	–	–
C[S+]([O-])c1c(-c2ccc(OCc3ccccc3)cc2)c[nH]c(=O)c1C#N (centres undefined)	25	9.4	4.7	–	–	–	–
C[S+]([O-])c1c(-c2cccc(OCc3cccc(Cl)c3)c2)c[nH]c(=O)c1C#N (centres undefined)	> 64	9.4	9.4	–	–	–	–
C[S+]([O-])c1c(-c2ccc(Cl)c(Cl)c2)c[nH]c(=O)c1C#N (centres undefined)	> 64	19	12.5	–	–	–	–
CS(=O)(=O)c1c(-c2ccc(Cl)c(Cl)c2)c[nH]c(=O)c1C(N)=O	> 64	–	19	–	–	–	–
C[S+]([O-])c1c(-c2ccc(Br)cc2)c[nH]c(=O)c1C#N (centres undefined)	> 64	12.5	19	–	–	–	–
CSc1c(-c2ccccc2)c[nH]c(=O)c1C#N	64	100	≥ 100	206	–	–	–
C[S+]([O-])c1cc(-c2cccc(Br)c2)[nH]c(=O)c1C#N (centres undefined)	–	19	19	28	–	–	–
C[S+]([O-])c1c(-c2cccc(OCc3ccccc3[N+](=O)[O-])c2)c[nH]c(=O)c1C#N (centres undefined)	64	37	19	–	–	–	–
COc1ccc(-c2c[nH]c(=O)c(C#N)c2[S+](C)[O-])cc1 (centres undefined)	> 64	> 100	> 100	–	–	–	–
CS(=O)(=O)c1c(-c2ccccc2Cl)c[nH]c(=O)c1C#N	> 64	37	> 50	–	–	–	–
C[S+]([O-])c1c(-c2ccc(-c3ccccc3)cc2)c[nH]c(=O)c1C#N (centres undefined)	> 64	1.2	2.3	–	27.8	50	–
C[S+]([O-])c1c(-c2ccccc2Oc2ccccc2)c[nH]c(=O)c1C#N (centres undefined)	30	50	9.4	–	–	–	inactive
C[S+]([O-])c1c(-c2ccc(Cl)cc2)c[nH]c(=O)c1C#N (centres undefined)	> 64	19	25	–	–	–	–
C[S+]([O-])c1c(-c2cccc(Oc3ccc(Cl)c(Cl)c3)c2)c[nH]c(=O)c1C#N (centres undefined)	8	12.5	19	–	–	–	–
C[S+]([O-])c1c(-c2cccc(OCc3ccccc3)c2)c[nH]c(=O)c1C#N (centres undefined)	25	19	6.25	–	–	–	–
CS(=O)(=O)c1c(-c2ccc(C(F)(F)F)cc2)c[nH]c(=O)c1C#N	> 64	> 50	> 50	–	–	–	–

Structure (SMILES)	CC50 at 24 h [1] [µM]	MIC99 [2] [µM]	MIC99 [3] [µM]	IC50 [4] [µM]	selectivity ratio [5]	selectivity ratio [6]	inhibition [7]
C[S+]([O-])c1c(-c2ccccc2Cl)c[nH]c(=O)c1C#N (centres undefined)	> 64	12.5	37	–	–	–	–
C[S+]([O-])c1c(-c2cccc(Cl)c2)c[nH]c(=O)c1C#N (centres undefined)	> 64	19	37	–	–	–	–
Cc1ccc(Oc2cccc(-c3c[nH]c(=O)c(C#N)c3[S+](C)[O-])c2)cc1 (centres undefined)	30	25	6.25	–	–	–	–
C[S+]([O-])c1c(-c2ccc(Oc3ccc(Cl)cc3)cc2)c[nH]c(=O)c1C#N (centres undefined)	25	9.4	9.4	–	–	–	–
COc1ccc(Oc2cccc(-c3c[nH]c(=O)c(C#N)c3[S+](C)[O-])c2)cc1 (centres undefined)	30	25	6.25	–	–	–	–
C[S+]([O-])c1c(-c2ccc(C(F)(F)F)cc2)c[nH]c(=O)c1C#N (centres undefined)	> 64	37	19	–	–	–	–
COc1ccc(Oc2ccc(-c3c[nH]c(=O)c(C#N)c3[S+](C)[O-])cc2)cc1 (centres undefined)	23	19	9.4	–	–	–	–
C[S+]([O-])c1c(-c2ccc(Cl)c(Cl)c2)c[nH]c(=O)c1C(N)=O (centres undefined)	16	50	≥ 50	–	–	–	–
C[S+]([O-])c1c(-c2cccc(Oc3ccccc3)c2)c[nH]c(=O)c1C#N (centres undefined)	32	37	–	–	–	–	inactive
C[S+]([O-])c1c(-c2ccc(Oc3ccc(Cl)c(Cl)c3)cc2)c[nH]c(=O)c1C#N (centres undefined)	28	9.4	19	–	–	–	–
C[S+]([O-])c1c(-c2cccc(OCc3ccccc3Cl)c2)c[nH]c(=O)c1C#N (centres undefined)	25	9.4	4.7	–	–	–	–
C[S+]([O-])c1c(-c2ccccc2)c[nH]c(=O)c1C#N (centres undefined)	> 64	25	37	–	–	–	inactive
C[S+]([O-])c1c(-c2ccc(Oc3ccccc3)cc2)c[nH]c(=O)c1C#N (centres undefined)	> 64	25	3.13	–	–	–	inactive
C[S+]([O-])c1c(-c2cccc(Oc3ccc(Cl)cc3)c2)c[nH]c(=O)c1C#N (centres undefined)	24	12.5	9.5	–	–	–	–
C[S+]([O-])c1c(-c2cccc(OCc3ccc(Cl)cc3)c2)c[nH]c(=O)c1C#N (centres undefined)	31	9.4	9.4	–	–	–	–
C[S+]([O-])c1c(-c2cccc(OCc3ccc(Cl)c(Cl)c3)c2)c[nH]c(=O)c1C#N (centres undefined)	> 64	9.4	9.4	–	–	–	–
NNC(=O)c1ccncc1 [ISONIAZID]	–	0.15	0.2	–	–	–	–

Reference: ChEMBL document CHEMBL4706502, “Synthesis and structure activity relationships of cyanopyridone based anti-tuberculosis agents” (Eur J Med Chem, 2020)
